Assay [1] in a line: S. pyogenes streptokinase expression inhibitors, potency, dose response, OD405 absorbance, dry powder, set 3 (AID 504351). The note with it: S. pyogenes UMAA2166, streptokinase activity in supernatant, OD405, 6 h; at 50 µM (top of the series). In short, it runs like this:
(§1)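 System – group A Streptococcus (S. pyogenes) cultures, streptokinase from supernatant · Quantity – bacteria seeded at OD600 of 0.015 · Also added – human plasma plasminogen plus chromogenic substrate S2403 in streptokinase test · Incubation – 6 h compound exposure of cultures at 37 °C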

Assay [2] deals with S. pyogenes UMAA2166, streptokinase activity in supernatant, OD405, 6 h. The assay is described as above. The gist of the method:
as §1

Each structure is given as a SMILES string. Inconclusive results are not listed. Active and inactive are the calls of the source.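 How the source made its calls: active means every replicate test active, meaning falling signal with half-maximal potency at most ten times the top valid dose; inconclusive means replicate test calls disagree with each other; inactive means every replicate test inactive, including signal rising instead.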

The term AC50 denotes the concentration giving half of the maximal activity seen.

Consider `COc1cccc(-c2nc3ccccc3c(=O)[nH]2)c1`, for which the “activity change, negative = inhibition” value in assay [1] is “inactive”.
As to `CCCOc1ccc(-c2nc(Oc3ccc(F)cc3)c3ccccc3n2)cc1`, the “activity change, negative = inhibition” value in assay [1] was “inactive”.
Still for that read-out and setting: the same measure for `CC(C)Oc1ccc(-c2nc3ccccc3c(=O)[nH]2)cc1`: “inactive”; for `O=c1[nH]c(-c2ccc(Cl)cc2)nc2ccccc12`: “inactive”; for `COc1ccccc1C(=O)n1c2ccccc2c2ccccc21`: “inactive”.
Regarding `CS(=O)(=O)c1ccc(NC(=O)c2ccccc2Cl)cc1`, the “activity change, negative = inhibition” value in assay [1] was “inactive”.
For the compound `O=c1[nH]c(-c2cccc(Cl)c2)nc2ccccc12`, in assay [1], the “activity change, negative = inhibition” value is “inactive”.
Consider `COc1ccc(S(=O)(=O)c2ccc(NC(=O)c3ccccc3Cl)cc2C#N)cc1`, for which, in assay [1], the “activity change, negative = inhibition” value is “inactive”.
Regarding `CCCOc1ccc(-c2nc(OC)c3ccccc3n2)cc1`, in assay [1], the “activity change, negative = inhibition” value is “inactive”.
For `COc1nc(-c2cccc(Cl)c2)nc2ccccc12`, the “activity change, negative = inhibition” value in assay [1] was “inactive”.
In the case of `COc1cccc(-c2nc(OC)c3ccccc3n2)c1`, in assay [1], the “activity change, negative = inhibition” value is “inactive”.
`COc1ccc(Sc2ccc(NC(=O)c3ccccc3C#N)cc2C#N)cc1`: the “activity change, negative = inhibition” value in assay [1] was “inactive”.
In the case of `CCCOc1ccc(-c2nc(NC)c3ccccc3n2)cc1`, in assay [2], the AC50 was 31.6 µM.
In the case of `COc1ccc(Sc2ccc(N)cc2C#N)cc1`, the “activity change, negative = inhibition” value in assay [1] was “inactive”.
Regarding `COc1ccc(Sc2ccc(NC(=O)c3ccc(OC)cc3)cc2C#N)cc1`, the “activity change, negative = inhibition” value in assay [1] is “inactive”.
For `CCCOc1ccc(-c2nc(OC(C)C)c3ccccc3n2)cc1`, the AC50 in assay [2] is 37.5 µM.
For `CCCOc1ccc(-c2nc(N(C)C)c3ccccc3n2)cc1`, the “activity change, negative = inhibition” value in assay [1] is “inactive”.
As for `Cc1ccc(NC(=O)n2c3ccccc3c3ccccc32)cc1`, the “activity change, negative = inhibition” value in assay [1] is “inactive”.
On to `Cc1ccc(C(=O)n2c3ccccc3c3ccncc32)cc1`, for which the AC50 in assay [2] was 40.9 µM.
On to `COc1ccc2c(c1)c1cc(OC)ccc1n2C(=O)c1ccc(C)cc1`, for which the “activity change, negative = inhibition” value in assay [1] was “inactive”.
Consider `CCCOc1ccc(-c2nc3ccccc3c(=O)[nH]2)cc1`, for which the “activity change, negative = inhibition” value in assay [1] was “inactive”.
In the case of `COc1ccc(Sc2ccc(NC(=O)c3ccc(C)cc3)cc2C#N)cc1`, the “activity change, negative = inhibition” value in assay [1] is “inactive”.
As to `CCCOc1ccc(-c2nc(Oc3ccc(C)cc3)c3ccccc3n2)cc1`, the “activity change, negative = inhibition” value in assay [1] is “inactive”.
Consider `O=C(Nc1ccc(Sc2ccccc2)cc1)c1ccccc1Cl`, for which, in assay [2], the AC50 was 44.4 µM.
Take `Cc1ccc(C(=O)n2ncc3ccccc32)cc1`: the “activity change, negative = inhibition” value in assay [1] was “inactive”.
In the case of `COc1ccc(Sc2ccc(NCc3ccccc3Cl)cc2C#N)cc1`, the “activity change, negative = inhibition” value in assay [1] is “inactive”.
Take `COc1nc(-c2cccc(F)c2)nc2ccccc12`: the “activity change, negative = inhibition” value in assay [1] was “inactive”.
As to `COc1ccc(Sc2ccc(NC(=O)c3ccccc3OC)cc2C#N)cc1`, in assay [1], the “activity change, negative = inhibition” value is “inactive”.
For the compound `O=C(c1ccc(N2CCOCC2)cc1)n1c2ccccc2c2ccccc21`, the “activity change, negative = inhibition” value in assay [1] is “inactive”.
For `O=C(c1cscn1)n1c2ccccc2c2ccccc21`, in assay [1], the “activity change, negative = inhibition” value is “inactive”.
`Cc1ccc(C(=O)n2c3ccccc3c3ccccc32)cn1`: the “activity change, negative = inhibition” value in assay [1] is “inactive”.
For `COc1nc(-c2ccc(Cl)cc2)nc2ccccc12`, in assay [1], the “activity change, negative = inhibition” value is “inactive”.
Still for that read-out and setting: the same measure for `O=c1[nH]c(-c2cccc(F)c2)nc2ccccc12`: “inactive”; for `COc1ccc(Sc2ccc(NC(=O)c3ccccc3Cl)cc2C#N)cc1`: “inactive”; for `COc1ccc(C(=O)n2c3ccccc3c3ccccc32)cc1`: “inactive”.
`COc1ccc(Sc2ccc(NC(=O)c3ccccc3Cl)cc2)cc1`: the “activity change, negative = inhibition” value in assay [1] is “inactive”.
On to `CCCOc1ccc(-c2nc(OCCCOC)c3ccccc3n2)cc1`, for which the “activity change, negative = inhibition” value in assay [1] was “inactive”.
Same read-out and setting: then `Cc1ccc(C(=O)n2c3ccccc3c3cccnc32)cc1`, with “inactive”.
On the same count and under the same terms, the same measure for `COc1ccc(Sc2ccc(N(C(=O)c3ccccc3Cl)C(=O)c3ccccc3Cl)cc2C#N)cc1`: “inactive”.
